Key:
Histamine H3 receptor [1] = molecular target: T1, Histamine H3 receptor (Cavia porcellus, UniProt Q9JI35); assay: In vitro binding affinity for histamine H3 receptor was determined in guinea-pig cerebral cortex using [3H](R)-alpha-methylhistamine; type: tissue-based
[2] = molecular target: Histamine H3 receptor (Cavia porcellus) (UniProt Q9JI35); assay: Tested in vitro against histamine H3 receptor mediated inhibition of cholinergic neurogenic contractions in isolated guinea pig ileum; type: functional, tissue-based
Chain of Histamine H3 receptor (Cavia porcellus) (Q9JI35 whole entry): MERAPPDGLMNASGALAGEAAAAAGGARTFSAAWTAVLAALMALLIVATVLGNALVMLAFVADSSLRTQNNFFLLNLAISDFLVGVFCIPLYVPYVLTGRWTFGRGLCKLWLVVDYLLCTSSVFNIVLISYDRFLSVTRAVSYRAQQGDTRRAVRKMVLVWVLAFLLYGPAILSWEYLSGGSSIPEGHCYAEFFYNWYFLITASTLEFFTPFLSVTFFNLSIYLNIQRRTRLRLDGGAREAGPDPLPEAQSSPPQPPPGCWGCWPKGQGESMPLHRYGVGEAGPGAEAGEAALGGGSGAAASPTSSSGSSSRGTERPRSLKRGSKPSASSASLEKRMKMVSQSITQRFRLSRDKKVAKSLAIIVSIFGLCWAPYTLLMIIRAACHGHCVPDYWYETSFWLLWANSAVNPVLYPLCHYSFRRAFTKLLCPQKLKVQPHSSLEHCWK
In short: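 Electrically stimulated guinea-pig ileum, where H3 receptors mediate inhibition of cholinergic neurogenic contractions. Agonist was (R)-α-methylhistamine. pKB ± SEM was estimated from single shifts of the agonist concentration-effect curve in at least four separate tissues, for compounds acting as surmountable antagonists. Compounds were given as dihydrochloride salts.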

Histamine H3 receptor [3] = molecular target: T1, Histamine H3 receptor; assay: In vitro binding affinity towards histamine H3 receptor was determined in guinea-pig cerebral cortex using [3H](R)-alpha-methylhistamine

T1 sequence (Q9JI35 whole entry): as above

Row | Ki (Histamine H3 receptor [1]) [µM] | pKB [2] | SMILES | Ki (Histamine H3 receptor [3]) [µM]
1 | 0.0107 | 8.14 | N=C(NCCCCCN1CCCCC1)NCC12CC3CC(CC(C3)C1)C2 | 
2 | 0.00468 | 8.09 | N=C(N)N(CCCCCCCCN1CCCC1)Cc1ccc(Cl)cc1 | 
3 | 0.407 | 5.66 | S=C(NCCCN1CCCC1)NCc1ccc(Cl)cc1 | 
4 | 0.00141 | 7.52 | N=C(NCCCCCN1CCCC1)NCC1CCCCC1 | 
5 | 0.229 | 6.21 | O=S(=O)(NCCCN1CCCC1)NCc1ccc(Cl)cc1 | 
6 | 0.02 | 6.2 | N=C(NCCCN1CCCC1)NCc1ccccc1 | 
7 | 0.00355 | 7.67 | N=C(NCCCCCN1CCCC1)NCC1CCCCCC1 | 
8 | 0.000933 | 6.68 | N=C(NCCCN1CCCC1)NCCc1ccc(Cl)cc1 | 
9 | 0.0257 | 6.46 | N=C(NCCCN1CCCC1)NCc1cccc(Br)c1 | 
10 | 0.0562 | 6.42 | N=C(NCCCN1CCCC1)NCc1ccc(Cl)cc1 | 
11 | 0.00631 |  | O=[N+]([O-])c1ccc(OCCCN2CCC(Nc3nc4ccccc4s3)CC2)cc1 | 
12 |  |  | O=[N+]([O-])c1ccc(OCCCCCN2CCCC2)cc1 | 0.039
13 | 0.324 | 5.96 | O=S(=O)(NCCCN1CCCC1)c1ccc2ccccc2c1 | 
14 | 0.0832 | 6.08 | COc1ccc(C/N=C(\N)NCCCN2CCCC2)cc1 | 
15 | 0.00107 | 7.91 | N=C(N)N(CCCCCN1CCCC1)Cc1ccc(Cl)cc1 | 
16 | 0.00417 | 8.39 | N=C(N)N(CCCCCCN1CCCC1)Cc1ccc(Cl)cc1 | 
17 | 0.00513 | 7.32 | N=C(NCCCCN1CCCC1)NCc1ccc(Cl)cc1 | 

Row | Ki (Histamine H3 receptor [1]) [µM] | pKB [2] | SMILES | Ki (Histamine H3 receptor [3]) [µM]
18 | 0.00537 | 7.3 | N=C(NCCCCCN1CCCC1)NCc1ccc(Cl)cc1 | 
19 | 0.00759 | 7.06 | N=C(NCCCCCN1CCCC1)NCCc1ccc(Cl)cc1 | 
20 | 0.0479 | 5.93 | CN(C)CCCSC(=N)N | 
21 | 0.00355 | 7.9 | N=C(NCCCCCN1CCCC1)NCC12CC3CC(CC(C3)C1)C2 | 
22 | 1 | 5.52 | CN(C)CCCNS(=O)(=O)c1ccc2ccccc2c1 | 
23 | 0.00794 | 7.34 | N=C(N)N(CCCCN1CCCC1)Cc1ccc(Cl)cc1 | 
24 | 0.00468 | 6.45 | N=C(NCCCN1CCCC1)NCc1ccc(Br)cc1 | 
25 | 0.537 | 6.24 | O=S(=O)(Cc1ccc(Cl)cc1)NCCCN1CCCC1 | 
26 | 0.0537 | 6.43 | N=C(NCCCN1CCCC1)NCc1ccc(I)cc1 | 
27 | 0.00676 | 6.24 | N=C(NCCCCN1CCCC1)NCCc1ccc(Cl)cc1 | 
28 | 0.0302 | 7.37 | N=C(NCCCCCN1CCCCCCC1)NCC12CC3CC(CC(C3)C1)C2 | 
29 | 0.0427 | 6.27 | N=C(NCCCN1CCCC1)NCc1ccccc1Br | 
30 | 0.002 | 8.38 | N=C(N)N(CCCCCCCN1CCCC1)Cc1ccc(Cl)cc1 | 
31 | 0.00794 | 7.84 | N=C(NCCCCCN1CCCCCC1)NCC12CC3CC(CC(C3)C1)C2 | 
32 | 0.1 | 6.1 | N=C(NCCCN1CCCC1)NCc1ccc(C(F)(F)F)cc1 | 
33 | 0.0537 | 6.03 | N=C(NCCCN1CCCC1)Nc1ccc(Cl)cc1 | 
